# In the library only some 4.8% were active in any assay of this set; here they are far more common.
# Beta apoptosis = beta cell apoptosis inhibition | INS-1E cytokine-induced death, ATP luminescence, 48 h; percent of positive-control rescue, neutral wells zero | protection from apoptosis, % (test concentration not listed) | 300,000 compounds, 0.8% hits;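 active = Every replicate reaches about 75%, or at least half do and their mean reaches it too, limit read from the data; inconclusive = At least half of replicates reach the limit but their mean does not; inactive = Under half of replicates reach the limit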;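 note: higher means more ATP so stronger rescue from cytokine killing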
# SUMO Mot1 rescue = SUMOylation pathway inhibition by Mot1-301 growth rescue; S. cerevisiae Mot1-301 growth rescue, ATP luminescence, 38.5C; percent above DMSO median, 100 means doubled; growth rescue, % at 18.8 µM; 320,000 compounds, 1% hits;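 active = every valid replicate shows activation above 250% relative to neutral control wells; inactive = the rest, any valid replicate at or below 250%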
# T cruzi inh = T. cruzi replication inhibition; T. cruzi beta-gal in NIH3T3, luminescence, 90 h; inhibition, % (concentration not given with the values); 300,000 compounds, 1.4% hits; AID 1885;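 active = mean inhibition across valid replicates above about 55%, limit read from the data; inconclusive = mean below that limit but half or more replicates reach it; inactive = mean below it, under half of replicates reach it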;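 note: signal also drops with host cell toxicity which is not excluded here; higher percent means less beta-gal luminescence so fewer parasites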
#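 System: Mouse NIH/3T3 fibroblasts infected with β-gal-expressing T. cruzi Tulahuen C4 | Quantity: NIH/3T3 cells, 5,000 per well | Reagent: 5000 reporter trypomastigotes per well | Dosing: Compound pinned at 50 nL/well, DMSO | Schedule: 3 h host attachment, then at least 90 h co-culture | Detection: GalScreen luminescence, 60 min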
# WT yeast gro inh = growth inhibition of WT yeast, mitochondrial fusion screen | mitochondrial fusion phenotypic screen, WT strain | inhibition, % at 10 µM | 190,000 compounds, 2.1% hits; in the data active = inhibition above about 58%; tested in S. cerevisiae
# CSC inhib = blocks cancer stem cells | cancer stem cell-like cells viability, luminescence | inhibition, % at 7.5 µM | 300,000 compounds, 1.1% hits | AID 2717; in the data active = inhibition above about 75%; inconclusive = no clear call, values can overlap the other calls; tested in HMLE shEcad cells
# Efflux pump mplx = blocks antifungal efflux pumps in multiplex yeast assay; S. cerevisiae Candida pump triplex, Nile Red efflux; inhibition, % at 10 µM; 330,000 compounds, 0.44% hits; AID 485275;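 active = plate passing quality check with inhibition over a set limit, or well fluorescence over plate mean plus 4 SD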;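 note: Nile Red retained in pooled yeast measured as flow cytometry median fluorescence; higher means more Nile Red kept so more efflux inhibition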
# A number is an active result; - = inactive; ? = inconclusive; . = not tested or not shown.
SMILES,Beta apoptosis,SUMO Mot1 rescue,T cruzi inh,WT yeast gro inh,CSC inhib,Efflux pump mplx
O=C1N[C@@H](Cc2ccccc2)C(=O)N2[C@H]1C[C@]1(Br)c3ccccc3N(S(=O)(=O)c3ccc(F)cc3)[C@H]21,-,-,-,.,-,.
CCCC[n+]1ccn(C2=C([O-])c3ccccc3C(=O)/C2=N\S(=O)(=O)c2ccc(Br)cc2)c1,90,-,-,-,-,-
O=C1C=C(N(CCO)Cc2ccccc2)c2ccccc2C1=O,.,.,78,-,.,.
COC(=O)c1cc(C(=O)Nc2nnc(CC(C)C)s2)cc([N+](=O)[O-])c1,-,-,-,-,.,-
N=c1c2c(-c3ccccc3)c(-c3ccccc3)n(Cc3ccccc3)c2ncn1CCCn1ccnc1,-,-,60,-,-,-
CCc1nc(Nc2ccncc2)c2oc3ccccc3c2n1,-,-,66,-,-,-
CN1C(=O)/C(=C/c2cccc(Cl)c2)Sc2ccc(C(=O)NCc3cccnc3)cc21,-,-,-,-,96,-
Cc1nc2sccn2c(=O)c1CCN1CCC(=C(c2ccc(F)cc2)c2ccc(F)cc2)CC1,-,-,-,79,79,-
Cc1ccc2c(c1)[C@H]1[C@H](CO2)[C@H](c2ccccc2)[C@]2(C)C(=O)Nc3ccc(Br)cc3C(=O)N12,-,-,.,.,.,-
Cn1nnnc1Sc1ncnc2scc(-c3cc4ccccc4o3)c12,89,-,.,.,115,-
CC(C)CCNC(=O)CCCOc1cc(=O)n(C)c2ccccc12,-,-,-,96,-,-
CCCCCCCC[n+]1cccc2c3ccccc3ccc21,108,-,68,80,-,-
O=C(NCC1CCCO1)c1ccc(NC(=O)c2ccc([N+](=O)[O-])cc2)cc1 (configuration not stated),-,-,-,.,-,-
CN(C)c1nc(SCCOC(=O)c2ccccc2)nc(N(C)C)n1,-,-,-,-,-,-
Cc1cc(C)cc(N(CC(=O)NCCSCc2ccccc2)S(C)(=O)=O)c1,-,-,-,-,-,-
Cc1ccc(-n2nnnc2SC(C(=O)c2c[nH]c3ccccc23)c2ccccc2)cc1 (configuration not stated),-,-,-,-,86,-
Cn1nnnc1Sc1ncnc2scc(-c3ccc(-c4ccccc4)cc3)c12,-,-,.,.,.,-
CCOC(=O)C1=C(C)Nc2sc(C(=O)c3ccc(F)cc3)c(N)c2C1c1ccc(C(=O)OC)cc1 (configuration not stated),-,-,-,87,.,-
O=C(/C=C/c1ccccc1)NNC(=O)c1cccc(Cl)c1,-,-,-,-,-,-
CNC(=O)c1cc(S(=O)(=O)Nc2ccc3c(c2)OCO3)ccc1C,-,-,-,.,-,-
COc1ccc(Nc2nc(N)c([N+](=O)[O-])c(N3CCCC3)n2)cc1,-,-,-,.,-,-
CCCCOc1ccc(/C=N/Nc2cc(N3CCOCC3)nc(C)n2)cc1,-,-,56,.,-,-
C=CCNC(=S)N/N=C/c1ccc(-c2cc(Cl)ccc2Cl)o1,-,-,-,-,-,-
CC(C)(C)NC(=O)CCN(/N=C/c1ccccc1F)C1=NS(=O)(=O)c2ccccc21,-,312,-,.,-,-
OC(CNCC1CCCO1)Cn1c2ccc(Cl)cc2c2cc(Cl)ccc21 (configuration not stated),.,-,-,-,110.9,-
SMILES,Beta apoptosis,SUMO Mot1 rescue,T cruzi inh,WT yeast gro inh,CSC inhib,Efflux pump mplx
Cc1ccc(O)c(CNc2cccc3cccnc23)c1,102,-,-,-,-,-
COc1ccc(C)cc1-n1nnnc1SC(C)C(=O)NC1CCCC1 (configuration not stated),-,-,.,.,-,-
Cc1c(C(=O)OCC(=O)N(C)c2ccccc2)oc2ccccc12,-,-,-,.,-,-
COc1ccc(-n2c(SCC(=O)Nc3cccc4ccccc34)nc(O)cc2=O)cc1,-,320,-,.,-,-
C=CCNC(=S)N/N=C/c1ccc(N(CC)Cc2ccccc2)cc1,-,-,-,69,-,-
O=C(COc1ccccc1-c1ccccc1)NCc1cccc(Cl)c1,-,-,-,78,-,-
Cn1cc(CN2CCCC(C(=O)Nc3ccc(-c4cccc(F)c4)cc3)C2)cn1 (configuration not stated),-,-,-,.,-,-
Cc1nnc(SCC(=O)Nc2ccc(N3CCN(S(C)(=O)=O)CC3)cc2)o1,-,-,-,.,.,-
CCn1cc([N+](=O)[O-])c(C(=O)Nc2nc(-c3ccc(C)c(C)c3)c(C)s2)n1,-,-,-,-,-,-
O=C(N/N=C(\Cc1ncc[nH]1)c1ccccc1)c1cccnc1,-,-,.,-,100,-
Cc1ccc(S(=O)(=O)N2c3ccccc3-c3c(ssc3=S)C2(C)C)cc1,-,-,55,-,-,-
COc1ccc(Nc2nc(NCCN3CCOCC3)nc(Nc3ccc(OC)cc3)n2)cc1,-,-,-,.,-,-
O=C(COC(=O)CCC1CCCC1)Nc1ccc(Cl)cc1F,-,-,-,-,-,-
COc1ccc(OC)c(N/C=C/C(=C(C#N)C#N)N(C)C)c1,-,-,-,-,-,-
Cc1noc(C)c1CSCC(=O)NCCN1C(=O)S/C(=C\c2ccccc2F)C1=O,-,-,-,.,-,-
CCc1c(C)c2ccc(OCC(=O)N(C)C)c(C)c2oc1=O,-,-,-,-,-,-
Cc1ccccc1OCC(=O)Nc1nc(-c2ccncc2)cs1,-,-,.,.,-,-
Cc1nn(Cc2ccc(Cl)cc2Cl)c(C)c1NC(=O)c1ccc(COc2cc(Cl)ccc2Cl)o1,-,-,59,-,-,-
O=C(NCCCN1CCN(CCCNC(=O)c2cccc([N+](=O)[O-])c2)CC1)c1cccc([N+](=O)[O-])c1,-,-,56,-,-,-
O=C(c1cnn2c(C(F)F)cc(-c3ccccc3)nc12)N1CCc2ccccc2C1,-,.,-,78,-,-
CC(C)(C)c1ccc(OC(=O)c2ccc3snnc3c2)cc1,-,-,-,-,-,-
CCOC(=O)c1cnc2ccc(OCC)cc2c1NCc1ccccc1OC,-,-,-,-,76,-
CCSC1=NC2(CCCCC2)Nc2sc3c(c21)CCCC3,-,-,56,-,-,-
CCC1(c2ccccc2)NC(=O)N(CC(=O)N(C)Cc2c(F)cccc2Cl)C1=O (configuration not stated),-,-,-,.,-,-
O=C1/C(=C/C=C/c2ccco2)SC(=S)N1NS(=O)(=O)c1ccccc1,-,-,.,.,-,1.5
SMILES,Beta apoptosis,SUMO Mot1 rescue,T cruzi inh,WT yeast gro inh,CSC inhib,Efflux pump mplx
CCCCCC/C(C)=C1/SC(=S)NC1=O,.,-,-,86,.,-
O=C(NCCCN1CCCC1)C1CCN(C(=O)c2cc3sccc3n2Cc2ccc(F)cc2)CC1,-,-,55,-,-,-
Cc1ccccc1OCC(O)CN1CCN(CCN2C(=O)c3cccc4cccc(c34)C2=O)CC1 (configuration not stated),-,-,56,-,-,-
CC(C)(C)c1ccc(C(=O)N2CCN(c3ccc(N4CCOCC4)nn3)CC2)cc1,.,.,-,.,-,-
CC(C)C(=O)NC(c1ccccc1)c1cc([N+](=O)[O-])c2cccnc2c1O (configuration not stated),91.3,-,-,-,147.4,-
O=C(CCc1ccccc1)NC(=S)Nc1ccccc1Br,-,-,-,75,-,-
C/C(=N\NC(=O)c1cc([N+](=O)[O-])cc([N+](=O)[O-])c1)c1ccco1,-,-,57,-,-,-

# Screening results (PubChem BioAssay)
